Measured values taken from ChEMBL document CHEMBL1158538, “(-)-Menthylamine derivatives as potent and selective antagonists of transient receptor potential melastatin type-8 (TRPM8) channels” (Bioorg Med Chem Lett, 2010).

Columns and labels:
[1] = target: T1, Transient receptor potential cation channel subfamily V member 1 (Homo sapiens, UniProt Q8NER1); test: Agonist activity at human TRPV1 receptor expressed in HEK293 cells assessed as intracellular calcium stimulation; assay type: functional, cell-based
T1 sequence (Q8NER1 whole entry): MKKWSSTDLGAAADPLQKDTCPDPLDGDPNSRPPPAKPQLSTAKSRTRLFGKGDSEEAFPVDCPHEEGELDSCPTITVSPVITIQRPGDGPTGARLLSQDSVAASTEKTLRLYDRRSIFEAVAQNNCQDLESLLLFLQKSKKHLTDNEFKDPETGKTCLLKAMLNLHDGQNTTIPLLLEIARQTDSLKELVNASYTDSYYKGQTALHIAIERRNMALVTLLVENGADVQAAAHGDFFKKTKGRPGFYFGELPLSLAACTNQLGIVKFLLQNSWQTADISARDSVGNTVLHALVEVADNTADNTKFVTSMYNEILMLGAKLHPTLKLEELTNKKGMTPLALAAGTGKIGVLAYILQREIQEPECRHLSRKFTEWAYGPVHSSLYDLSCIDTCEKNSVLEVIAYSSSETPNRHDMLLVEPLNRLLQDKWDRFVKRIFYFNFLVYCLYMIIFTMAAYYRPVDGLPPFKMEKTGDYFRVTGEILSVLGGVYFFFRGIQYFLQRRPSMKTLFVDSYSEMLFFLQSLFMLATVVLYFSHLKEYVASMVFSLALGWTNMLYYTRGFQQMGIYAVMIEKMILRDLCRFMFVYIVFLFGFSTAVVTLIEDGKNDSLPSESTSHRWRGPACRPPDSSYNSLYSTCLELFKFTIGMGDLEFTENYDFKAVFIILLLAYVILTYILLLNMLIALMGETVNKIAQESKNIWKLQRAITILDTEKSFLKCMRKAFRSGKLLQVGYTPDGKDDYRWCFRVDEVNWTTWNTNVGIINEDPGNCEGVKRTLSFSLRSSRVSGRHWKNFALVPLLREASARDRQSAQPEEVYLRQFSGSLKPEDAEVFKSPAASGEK
Summary of the method: (§1)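 Stably transfected HEK-293 lines (human TRPV1 or rat TRPA1) exposed to compound; rise in intracellular Ca2+ recorded. Non-transfected HEK-293 cells served as control. EC50 reported as mean ± SEM, N = 3.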

[2] = target: T2, Transient receptor potential cation channel subfamily M member 8 (Rattus norvegicus, UniProt Q8R455); test: Antagonist activity at rat TRMP8 receptor expressed in HEK293 cells assessed as menthol-induced calcium elevation; assay type: functional, cell-based
T2 sequence (Q8R455 whole entry): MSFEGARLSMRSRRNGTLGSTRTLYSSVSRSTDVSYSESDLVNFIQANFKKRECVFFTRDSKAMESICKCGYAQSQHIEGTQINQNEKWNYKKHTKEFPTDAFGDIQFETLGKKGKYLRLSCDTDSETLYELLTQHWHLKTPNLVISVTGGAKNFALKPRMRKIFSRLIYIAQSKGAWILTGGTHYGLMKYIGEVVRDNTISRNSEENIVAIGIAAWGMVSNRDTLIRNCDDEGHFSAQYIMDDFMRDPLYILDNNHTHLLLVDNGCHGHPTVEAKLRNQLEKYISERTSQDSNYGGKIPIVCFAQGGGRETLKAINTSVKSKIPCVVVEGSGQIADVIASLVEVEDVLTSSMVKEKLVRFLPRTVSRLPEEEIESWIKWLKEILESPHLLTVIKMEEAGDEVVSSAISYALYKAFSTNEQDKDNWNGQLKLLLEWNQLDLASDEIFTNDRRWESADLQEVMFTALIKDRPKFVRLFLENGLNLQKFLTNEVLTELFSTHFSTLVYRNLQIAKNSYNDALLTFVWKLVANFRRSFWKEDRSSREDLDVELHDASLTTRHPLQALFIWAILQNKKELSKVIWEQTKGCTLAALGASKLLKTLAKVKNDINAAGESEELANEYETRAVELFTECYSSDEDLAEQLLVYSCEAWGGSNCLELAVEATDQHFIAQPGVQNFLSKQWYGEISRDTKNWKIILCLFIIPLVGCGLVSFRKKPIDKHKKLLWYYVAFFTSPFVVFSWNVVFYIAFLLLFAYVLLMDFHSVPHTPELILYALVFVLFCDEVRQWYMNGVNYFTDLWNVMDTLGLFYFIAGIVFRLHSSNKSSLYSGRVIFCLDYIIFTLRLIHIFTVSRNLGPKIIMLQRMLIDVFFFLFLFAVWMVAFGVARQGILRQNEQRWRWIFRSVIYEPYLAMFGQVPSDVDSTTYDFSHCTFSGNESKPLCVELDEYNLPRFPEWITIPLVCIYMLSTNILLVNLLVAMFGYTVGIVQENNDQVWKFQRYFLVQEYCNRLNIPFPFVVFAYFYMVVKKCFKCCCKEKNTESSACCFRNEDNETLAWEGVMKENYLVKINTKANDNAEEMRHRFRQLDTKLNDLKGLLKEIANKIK
Summary of the method: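 Rat TRPM8-transfected HEK-293 cells were pretreated with compound for 5 min, then challenged with menthol (20 µM). Block of the Ca2+ rise gave IC50 (means ± SEM, N = 3).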

[3] = target: Transient receptor potential cation channel subfamily A member 1 (Rattus norvegicus) (UniProt Q6RI86); test: Agonist activity at rat TRPA1 receptor expressed in HEK293 cells assessed as intracellular calcium stimulation relative to isothiocyanate; assay type: functional, cell-based
Transient receptor potential cation channel subfamily A member 1 (Rattus norvegicus), sequence (Q6RI86 whole entry): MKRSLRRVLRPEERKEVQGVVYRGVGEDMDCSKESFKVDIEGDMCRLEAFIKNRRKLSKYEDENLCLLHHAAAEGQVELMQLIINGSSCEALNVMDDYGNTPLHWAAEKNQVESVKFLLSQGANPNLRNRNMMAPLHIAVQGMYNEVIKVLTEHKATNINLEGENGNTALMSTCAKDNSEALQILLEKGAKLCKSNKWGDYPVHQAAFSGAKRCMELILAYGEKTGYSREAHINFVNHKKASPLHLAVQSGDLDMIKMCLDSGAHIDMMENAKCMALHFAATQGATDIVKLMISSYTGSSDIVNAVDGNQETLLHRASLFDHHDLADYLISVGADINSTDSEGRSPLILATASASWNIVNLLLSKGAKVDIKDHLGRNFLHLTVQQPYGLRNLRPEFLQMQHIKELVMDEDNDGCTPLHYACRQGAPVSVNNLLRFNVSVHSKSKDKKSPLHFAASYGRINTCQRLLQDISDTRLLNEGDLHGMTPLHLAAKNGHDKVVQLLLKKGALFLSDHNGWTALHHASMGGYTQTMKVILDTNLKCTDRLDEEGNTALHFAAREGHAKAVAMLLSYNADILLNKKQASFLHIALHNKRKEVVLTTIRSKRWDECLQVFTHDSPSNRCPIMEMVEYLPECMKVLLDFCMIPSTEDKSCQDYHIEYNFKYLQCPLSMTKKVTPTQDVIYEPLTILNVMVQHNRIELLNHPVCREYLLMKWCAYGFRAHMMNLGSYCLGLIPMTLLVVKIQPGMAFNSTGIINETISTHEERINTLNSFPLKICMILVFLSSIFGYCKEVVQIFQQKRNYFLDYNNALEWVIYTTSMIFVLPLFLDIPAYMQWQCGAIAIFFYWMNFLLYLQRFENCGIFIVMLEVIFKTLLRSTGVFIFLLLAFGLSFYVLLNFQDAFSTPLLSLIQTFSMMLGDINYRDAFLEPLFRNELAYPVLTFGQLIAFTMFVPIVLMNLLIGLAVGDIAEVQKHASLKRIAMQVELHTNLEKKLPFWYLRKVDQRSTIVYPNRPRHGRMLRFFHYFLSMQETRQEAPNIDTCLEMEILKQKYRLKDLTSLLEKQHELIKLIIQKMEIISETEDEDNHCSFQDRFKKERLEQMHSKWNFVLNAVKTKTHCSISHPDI
Summary of the method: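 Intracellular Ca2+ rise in HEK-293 cells stably transfected with rat TRPA1, given as percent of the response to allyl isothiocyanate (100 µM). Efficacy under 10% scored not measurable. N = 3, mean ± SEM.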

[4] = target: Transient receptor potential cation channel subfamily A member 1 (Rattus norvegicus, UniProt Q6RI86); test: Agonist activity at rat TRPA1 receptor expressed in HEK293 cells assessed as intracellular calcium stimulation; assay type: functional, cell-based; summary of the method: as §1
Transient receptor potential cation channel subfamily A member 1, sequence (Q6RI86 whole entry): as above

[5] = target: T2, Transient receptor potential cation channel subfamily M member 8; test: Antagonist activity at rat TRMP8 receptor expressed in HEK293 cells assessed as icilin-induced calcium elevation; assay type: functional, cell-based
Summary of the method: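 HEK-293 cells stably expressing rat TRPM8 received compound 5 min before icilin (0.25 µM). Inhibition of the intracellular Ca2+ elevation was measured. IC50 given as mean ± SEM of N = 3.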

[6] = target: T1, Transient receptor potential cation channel subfamily V member 1; test: Agonist activity at human TRPV1 receptor expressed in HEK293 cells assessed as intracellular calcium stimulation relative to inomycin; assay type: functional, cell-based
Summary of the method: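 Ca2+ elevation in HEK-293 cells stably expressing human TRPV1, expressed as percent of the ionomycin ([…]) response. Not measurable if below 10%. Mean ± SEM, N = 3.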

LNCaP = test: Induction of apoptosis in human LNCAP cells assessed as caspase 3/7 release at 1 uM; assay type: functional
Summary of the method: (§2)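 Prostate carcinoma cells (LNCaP, high TRPM8; DU-145, negligible TRPM8) were treated at 1 µM. Apoptosis was read as caspase 3/7 release in arbitrary units. Anti-FAS antibody plus camptothecin served as reference. Means ± SD, N = 3 experiments.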

DU-145 = test: Induction of apoptosis in human DU145 cells assessed as caspase 3/7 release at 1 uM; assay type: functional; summary of the method: as §2

Structure (SMILES) | EC50 [1] [µM] | IC50 [2] [nM] | Efficacy [3] [%] | EC50 [4] [µM] | IC50 [5] [nM] | Efficacy [6] [%] | Activity (LNCaP) [a.u.] | Activity (DU-145) [a.u.]
CC(C)[C@@H]1CC[C@@H](C)C[C@H]1NC(=O)Oc1ccc(Cl)cc1 | 42.8 | 800 | 181 | 7.1 | 4100 | 15.1 |  | 
CC(C)[C@@H]1CC[C@@H](C)C[C@H]1NC(=O)Oc1cccc(Cl)c1 | 19.2 | 1500 | 309 | 30 | 500 | 22.6 |  | 
CC(C)[C@@H]1CC[C@@H](C)C[C@H]1NC(=O)NCCc1c[nH]c2ccc(O)cc12 | 52.2 | 15800 | < 10 |  | 31000 | 12.7 |  | 
CC(C)[C@@H]1CC[C@@H](C)C[C@H]1NC(=O)Oc1cccc(-c2ccccc2)c1 | 7.1 | 50 | 282 | 31 | 1500 | 50.9 |  | 
CC(C)[C@@H]1CC[C@@H](C)C[C@H]1NC(=O)Oc1ccc(-c2ccccc2)cc1 |  | 700 | 87.2 | 6.7 | 7400 | 4.4 |  | 
CC(C)[C@@H]1CC[C@@H](C)C[C@H]1NC(=O)c1ccc(C(C)(C)C)cc1 | 0.25 | 97600 | 138 | 4.9 | 60800 | 27.4 |  | 
CC(C)[C@@H]1CC[C@@H](C)C[C@H]1NC(=O)NC12CC3CC(CC(C3)C1)C2 | 1 | > 100000 | 159 | 11.2 | > 100000 | 24.4 |  | 
CC(C)[C@@H]1CC[C@@H](C)C[C@H]1NC(=O)Oc1cccc(C(C)(C)C)c1 | 5.8 | 5900 | 273 | 36.7 | 3300 | 16.3 |  | 
CC(C)[C@@H]1CC[C@@H](C)C[C@H]1NC(=O)Oc1ccc(C(F)(F)F)cc1 |  | 200 | 88.9 | 3 | 700 | 3.3 |  | 
CC(C)[C@@H]1CC[C@@H](C)C[C@H]1NC(=O)Oc1cccc(C(F)(F)F)c1 |  | 300 | 220 | 13.8 | 600 | 7.4 |  | 
CC(C)[C@@H]1CC[C@@H](C)C[C@H]1NC(=O)c1ccc(-c2ccccc2)cc1 |  | 20 | 34.7 | 4.1 | 50 | 7.8 | 58576 | 9770
CC(C)[C@@H]1CC[C@@H](C)C[C@H]1NC(=O)Oc1ccc(C(C)(C)C)cc1 | 18.3 | 100 | 76 | 11.7 | 80 | 23.8 |  | 

More lines, main results first:

EC50 [1] [µM] | IC50 [2] [nM] | Efficacy [3] [%] | EC50 [4] [µM] | IC50 [5] [nM] | Efficacy [6] [%] | Structure (SMILES) | Activity (LNCaP) [a.u.] | Activity (DU-145) [a.u.]
7.6 | 2800 | < 10 |  | 2100 | 41.9 | CC(C)[C@@H]1CC[C@@H](C)C[C@H]1NC(=O)c1cccc(Cl)c1 |  | 
 | 2200 | < 10 |  | 2500 | 5.4 | Cc1ccc(C(=O)N[C@@H]2C[C@H](C)CC[C@H]2C(C)C)cc1 |  | 
53.8 | 2200 | 135 | 3.2 | 2600 | 46.6 | COc1ccc(OC(=O)N[C@@H]2C[C@H](C)CC[C@H]2C(C)C)cc1 |  | 
 | 1100 | 73.9 | 0.7 | 700 | 3.4 | Cc1ccc(OC(=O)N[C@@H]2C[C@H](C)CC[C@H]2C(C)C)cc1 |  | 
0.23 | 30500 | < 10 |  | 19800 | 63.2 | COc1cc(CNC(=O)N[C@@H]2C[C@H](C)CC[C@H]2C(C)C)ccc1O |  | 
4.1 | 700 | 223 | 40.2 | 1600 | 53.8 | CC(C)[C@@H]1CC[C@@H](C)C[C@H]1NC(=O)c1ccc(Cl)cc1 |  | 
 | 60600 | < 10 |  | > 100000 | 4.4 | CCCCCCCC/C=C\CCCCCCCC(=O)N[C@@H]1C[C@H](C)CC[C@H]1C(C)C |  | 
 | 400 | 42.8 | 0.4 | 400 | 8 | CC(C)[C@@H]1CC[C@@H](C)C[C@H]1NC(=O)CCCCCCc1ccccc1 |  | 
 | 12800 | < 10 |  | 9600 | 9.6 | COc1ccc(C(=O)N[C@@H]2C[C@H](C)CC[C@H]2C(C)C)cc1 |  | 
 | 400 | 67 | 26.7 | 500 | 5.5 | CC(C)[C@@H]1CC[C@@H](C)C[C@H]1NC(=O)CCCCCCCc1ccccc1 |  | 
